Active and inactive are the calls of the source. The calls are words filed in the database; no cut-off is given here.
Columns and labels:
[1] = biological target: 5-hydroxytryptamine receptor 5A (Homo sapiens, UniProt P47898); assay: Displacement of [3H]-LSD from human recombinant 5-HT5A receptor expressed in Flp-In CHO cells at 10 uM after 90 mins by microbeta scintillation counting method relative to control; type: cell-based
Summary of the method: (§1)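 Radioligand binding run by the NIMH Psychoactive Drug Screening Program. […] Otherwise Ki comes from sigmoidal curve fits of triplicate measurements in a single experiment, or is averaged over repeated experiments each run in triplicate.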

[2] = biological target: Alpha-2A adrenergic receptor (Homo sapiens) (UniProt P08913); assay: Displacement of [3H]-Rauwolscine from human recombinant adrenergic Alpha2A receptor expressed in stable MDCK cells at 10 uM after 90 mins by microbeta scintillation counting method relative to control; type: cell-based
Chain of Alpha-2A adrenergic receptor (Homo sapiens) (P08913 whole entry): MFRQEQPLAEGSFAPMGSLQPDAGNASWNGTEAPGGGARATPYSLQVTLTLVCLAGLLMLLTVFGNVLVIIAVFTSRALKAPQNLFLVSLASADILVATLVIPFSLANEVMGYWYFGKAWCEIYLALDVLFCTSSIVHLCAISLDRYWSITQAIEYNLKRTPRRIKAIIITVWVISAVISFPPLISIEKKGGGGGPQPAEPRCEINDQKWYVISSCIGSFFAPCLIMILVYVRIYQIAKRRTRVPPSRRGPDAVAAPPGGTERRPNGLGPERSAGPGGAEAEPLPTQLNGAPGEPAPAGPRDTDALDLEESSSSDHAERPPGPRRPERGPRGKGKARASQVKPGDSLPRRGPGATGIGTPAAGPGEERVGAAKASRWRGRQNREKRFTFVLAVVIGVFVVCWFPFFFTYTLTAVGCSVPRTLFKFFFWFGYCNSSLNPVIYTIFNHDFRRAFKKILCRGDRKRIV

[3] = biological target: Beta-2 adrenergic receptor (Homo sapiens, UniProt P07550); assay: Displacement of [3H]-CGP12177 from human recombinant adrenergic Beta2 receptor expressed in Flp-In HEK cells at 10 uM after 90 mins by microbeta scintillation counting method relative to control; type: cell-based; summary of the method: as §1
Chain of Beta-2 adrenergic receptor (P07550 whole entry, looked up): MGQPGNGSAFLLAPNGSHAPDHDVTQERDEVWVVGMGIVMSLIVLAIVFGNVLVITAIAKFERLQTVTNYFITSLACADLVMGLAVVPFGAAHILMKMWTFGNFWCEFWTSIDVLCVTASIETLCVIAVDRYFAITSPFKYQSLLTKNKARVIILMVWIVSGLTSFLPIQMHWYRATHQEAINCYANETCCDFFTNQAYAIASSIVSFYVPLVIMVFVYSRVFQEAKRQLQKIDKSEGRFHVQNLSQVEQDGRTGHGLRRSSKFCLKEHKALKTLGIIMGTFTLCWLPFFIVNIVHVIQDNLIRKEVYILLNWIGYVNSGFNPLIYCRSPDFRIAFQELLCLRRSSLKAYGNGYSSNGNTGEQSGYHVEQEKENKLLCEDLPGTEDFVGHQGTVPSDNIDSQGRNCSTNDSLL

Rattus norvegicus = organism: Rattus norvegicus; assay: Displacement of [3H]-Flunitrazepam from BZP receptor in rat brain at 10 uM after 90 mins by microbeta scintillation counting method; type: tissue-based; summary of the method: as §1
Homo sapiens [4] = organism: Homo sapiens; assay: Selectivity index, ratio of Ki for human recombinant 5-HT2B receptor to Ki for human recombinant sigma1 receptor
Homo sapiens [5] = organism: Homo sapiens; assay: Selectivity index, ratio of Ki for human recombinant 5-HT1A to Ki for human recombinant sigma1 receptor
Homo sapiens [6] = organism: Homo sapiens; assay: Selectivity index, ratio of Ki for human recombinant 5-HT1D receptor to Ki for human recombinant sigma1 receptor
Homo sapiens [7] = organism: Homo sapiens; assay: Selectivity index, ratio of Ki for human recombinant 5-HT1E receptor to Ki for human recombinant sigma1 receptor
Homo sapiens [8] = organism: Homo sapiens; assay: Selectivity index, ratio of Ki for human recombinant 5-HT2C receptor to Ki for human recombinant sigma1 receptor
Homo sapiens [9] = organism: Homo sapiens; assay: Selectivity index, ratio of Ki for human recombinant 5-HT3 receptor to Ki for human recombinant sigma1 receptor
Homo sapiens [10] = organism: Homo sapiens; assay: Selectivity index, ratio of Ki for human recombinant 5-HT6 receptor to Ki for human recombinant sigma1 receptor
Homo sapiens [11] = organism: Homo sapiens; assay: Selectivity index, ratio of Ki for human recombinant 5-HT7A receptor to Ki for human recombinant sigma1 receptor
Homo sapiens [12] = organism: Homo sapiens; assay: Selectivity index, ratio of Ki for human recombinant adrenergic alpha1A receptor to Ki for human recombinant sigma1 receptor
Summary of the method: (§2)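 Both Ki values in each ratio come from NIMH Psychoactive Drug Screening Program radioligand binding. […] Other targets were given full binding curves, measured in triplicate, and Ki was taken from a sigmoidal curve fit. Some values were repeated in duplicate or triplicate independent experiments.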

Homo sapiens [13] = organism: Homo sapiens; assay: Selectivity index, ratio of Ki for human recombinant adrenergic Alpha1B receptor to Ki for human recombinant sigma1 receptor; summary of the method: as §2
Homo sapiens [14] = organism: Homo sapiens; assay: Selectivity index, ratio of Ki for human recombinant adrenergic Alpha1D receptor to human recombinant sigma1 receptor; summary of the method: as §2
Homo sapiens [15] = organism: Homo sapiens; assay: Selectivity index, ratio of Ki for human recombinant adrenergic Alpha2B receptor to Ki for human recombinant sigma1 receptor; summary of the method: as §2
Homo sapiens [16] = organism: Homo sapiens; assay: Selectivity index, ratio of Ki for human recombinant adrenergic Alpha2C receptor to Ki for human recombinant sigma1 receptor; summary of the method: as §2
Homo sapiens [17] = organism: Homo sapiens; assay: Selectivity index, ratio of Ki for human recombinant adrenergic Beta1 receptor expressed in Flp-In CHO to Ki for human recombinant sigma1 receptor; summary of the method: as §2
Homo sapiens [18] = organism: Homo sapiens; assay: Selectivity index, ratio of Ki for human recombinant adrenergic Beta2 receptor to Ki for human recombinant sigma1 receptor; summary of the method: as §2
Homo sapiens [19] = organism: Homo sapiens; assay: Selectivity index, ratio of Ki for human recombinant adrenergic Beta3 receptor to Ki for human recombinant sigma1 receptor; summary of the method: as §2
Homo sapiens [20] = organism: Homo sapiens; assay: Selectivity index, ratio of Ki for human recombinant dopamine D1 receptor to Ki for human recombinant sigma1 receptor; summary of the method: as §2
Homo sapiens [21] = organism: Homo sapiens; assay: Selectivity index, ratio of Ki for human recombinant dopamine D2 receptor to Ki for human recombinant sigma1 receptor; summary of the method: as §2
Homo sapiens [22] = organism: Homo sapiens; assay: Selectivity index, ratio of Ki for human recombinant dopamine D3 receptor to Ki for human recombinant sigma1 receptor; summary of the method: as §2
Homo sapiens [23] = organism: Homo sapiens; assay: Selectivity index, ratio of Ki for human recombinant dopamine D4 receptor to Ki for human recombinant sigma1 receptor; summary of the method: as §2
Homo sapiens [24] = organism: Homo sapiens; assay: Selectivity index, ratio of Ki for human recombinant dopamine D5 receptor to Ki for human recombinant sigma1 receptor; summary of the method: as §2
Homo sapiens [25] = organism: Homo sapiens; assay: Selectivity index, ratio of Ki for human recombinant histamine H2 receptor to Ki for human recombinant sigma1 receptor; summary of the method: as §2
Homo sapiens [26] = organism: Homo sapiens; assay: Selectivity index, ratio of Ki for human recombinant Muscarinic acetylcholine M1 receptor to Ki for human recombinant sigma1 receptor; summary of the method: as §2
Homo sapiens [27] = organism: Homo sapiens; assay: Selectivity index, ratio of Ki for human recombinant Muscarinic acetylcholine M2 receptor to Ki for human recombinant sigma1 receptor; summary of the method: as §2
Homo sapiens [28] = organism: Homo sapiens; assay: Selectivity index, ratio of Ki for human recombinant Muscarinic acetylcholine M4 receptor to Ki for human recombinant sigma1 receptor; summary of the method: as §2
Homo sapiens [29] = organism: Homo sapiens; assay: Selectivity index, ratio of Ki for human recombinant Muscarinic acetylcholine M5 receptor to Ki for human recombinant sigma1 receptor; summary of the method: as §2
Homo sapiens [30] = organism: Homo sapiens; assay: Selectivity index, ratio of Ki for human recombinant NET receptor to Ki for human recombinant sigma1 receptor; summary of the method: as §2
Homo sapiens [31] = organism: Homo sapiens; assay: Selectivity index, ratio of Ki for human recombinant KOR receptor to Ki for human recombinant sigma1 receptor; summary of the method: as §2
Homo sapiens [32] = organism: Homo sapiens; assay: Selectivity index, ratio of Ki for human recombinant MOR receptor to Ki for human recombinant sigma1 receptor; summary of the method: as §2
661W [33] = assay: Cytotoxicity against mouse 661W cells at 200 uM after 24 hrs by MTT assay; type: cell-based
Summary of the method: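 661W cells treated 24 h with test agent at 10, 30, 100 and 200 μM. Viability is measured by MTT and compared with nontreated cells.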

661W [34] = assay: Cytoprotective activity in mouse 661W cells assessed as inhibition of t-BHP induced oxidative stress by measuring increase in cell viability after 24 hrs by MTT assay; type: functional, cell-based
661W [35] = assay: Cytoprotective activity in mouse 661W cells assessed as inhibition of t-BHP induced oxidative stress by measuring cell viability at 200 uM after 24 hrs by MTT assay (reference value: >50%); type: functional, cell-based
661W [36] = assay: Cytoprotective activity in mouse 661W cells assessed as inhibition of t-BHP induced oxidative stress by measuring in cell viability at 30 uM in presence of 10 uM of […] preincubated for 30 mins followed by compound addition and measured after 24 hrs by MTT assay; type: functional, cell-based
Summary of the method: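 Same 661W oxidative-stress setup: 55 μM tBHP for 24 h with test agent at 30 μM, plus the σ1 antagonist BD1063 at 10 μM. Viability is read by MTT.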

661W [37] = assay: Cytoprotective activity in mouse 661W cells assessed as reduction in tBHP-induced ROS level at 30 uM after 2 hrs by […] fluorescent microscopic analysis; type: functional, cell-based
Summary of the method: (§3)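 661W cells seeded on coverslips for 18 h, then exposed 2 h to 55 μM tBHP with or without test agent or (+)-pentazocine. ROS are detected with CellROX green dye by epifluorescence, with DAPI marking nuclei. Fluorescence intensity is quantified as mean ± SD from three independent experiments, each run in duplicate.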

661W [38] = assay: Cytoprotective activity in mouse 661W cells assessed as reduction in tBHP-induced ROS level at 10 to 30 uM after 2 hrs by […] fluorescent microscopic analysis; type: functional, cell-based; summary of the method: as §3

Chain of 5-hydroxytryptamine receptor 5A (P47898 whole entry): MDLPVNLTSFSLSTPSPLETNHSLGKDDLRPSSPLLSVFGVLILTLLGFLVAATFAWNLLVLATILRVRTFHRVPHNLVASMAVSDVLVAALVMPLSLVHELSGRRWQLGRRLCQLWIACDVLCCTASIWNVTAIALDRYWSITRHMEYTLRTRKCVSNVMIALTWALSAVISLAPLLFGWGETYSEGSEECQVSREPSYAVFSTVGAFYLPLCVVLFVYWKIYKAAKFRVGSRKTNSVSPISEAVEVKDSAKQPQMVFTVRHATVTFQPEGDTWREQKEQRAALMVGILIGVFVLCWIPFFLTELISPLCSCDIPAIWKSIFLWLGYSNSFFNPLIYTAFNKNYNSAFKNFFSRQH

`CC[C@H]1c2cc(C)ccc2OC[C@@]1(C)N` (racemic) gave an inhibition [1] of less than 50%, an inhibition [2] of less than 50% and an inhibition [3] of less than 50%. For the same compound, the inhibition (Rattus norvegicus) was less than 50%.

In the case of `COc1cc(OC)c2c(c1)OC[C@@]1(C)NCC[C@@H]21` (racemic), the Ratio Ki (Homo sapiens [4]) was greater than 5, the Ratio Ki (Homo sapiens [5]) was greater than 20 and the Ratio Ki (Homo sapiens [6]) was greater than 20. It also gave a Ratio Ki (Homo sapiens [7]) greater than 20, a Ratio Ki (Homo sapiens [8]) greater than 20 and a Ratio Ki (Homo sapiens [9]) greater than 20. It also gave a Ratio Ki (Homo sapiens [10]) greater than 20, a Ratio Ki (Homo sapiens [11]) greater than 20 and a Ratio Ki (Homo sapiens [12]) greater than 20. For the same compound, the Ratio Ki (Homo sapiens [13]) was greater than 20, the Ratio Ki (Homo sapiens [14]) was greater than 20 and the Ratio Ki (Homo sapiens [15]) was greater than 20. It also gave a Ratio Ki (Homo sapiens [16]) greater than 20, a Ratio Ki (Homo sapiens [17]) greater than 20 and a Ratio Ki (Homo sapiens [18]) greater than 20. It also gave a Ratio Ki (Homo sapiens [19]) greater than 20, a Ratio Ki (Homo sapiens [20]) greater than 20 and a Ratio Ki (Homo sapiens [21]) greater than 20. The Ratio Ki (Homo sapiens [22]) was greater than 20, the Ratio Ki (Homo sapiens [23]) was greater than 20 and the Ratio Ki (Homo sapiens [24]) was greater than 20. The Ratio Ki (Homo sapiens [25]) was greater than 20, the Ratio Ki (Homo sapiens [26]) was greater than 20 and the Ratio Ki (Homo sapiens [27]) was greater than 20. The Ratio Ki (Homo sapiens [28]) was greater than 20, the Ratio Ki (Homo sapiens [29]) was greater than 20 and the Ratio Ki (Homo sapiens [30]) was greater than 20. For the same compound, the Ratio Ki (Homo sapiens [31]) was greater than 20, the Ratio Ki (Homo sapiens [32]) was greater than 20 and the Activity (661W [33]) was “Non-Toxic”. The Activity (661W [34]) was “Dose-dependent effect”, the Activity (661W [35]) was “inactive” and the Activity (661W [36]) was “inactive”. The inhibition (661W [37]) was “Active” and the inhibition (661W [38]) was “Active”.
